The record followed here is PubChem BioAssay.

Assay [1] is described as follows: reduced viability of SK-BR-3 breast cancer cells – cell-based, 24 h, human, pilot screen (AID 572;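 active = viability at or below 10% of carrier control in both of two separate runs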;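 also: compound exposure lasted between 18 and 24 h rather than exactly 24 h; 100% = carrier-treated control wells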). The conditions noted are these: SK-BR-3 viability, CellTiter-Glo luminescence, at 10 µM, stronger effect = lower value. (In ATP-based viability assays light output follows the ATP content of the culture.)
The nature of assay [2]: HUVEC growth inhibition – cell-based, human, primary screen (AID 575).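 Also: 100% = median of untreated cell wells with 0.1% DMSO on each plate.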 The conditions noted are these: HUVEC proliferation, CellTiter-Glo luminescence, 72 h; at 10 µM; stronger effect = lower value. The gist of the method: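 Test system: primary human umbilical vein endothelial cells; medium: endothelial basal medium with 2% FBS plus growth supplements; dosing: 10 µM compound only; times: 72 h treatment at 37 °C; signal: CTG luminescence; read-out: % viability relative to median vehicle-well signal on each plate; control set: vehicle and MePR control wells; plate: 384-well, collagen-coated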

The nature of assay [3]: H69AR cell proliferation blockers – human, duplicate replicates, primary screen (AID 580;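 active = viability at or under a set limit in both replicates, limit being median viability minus 3 SD, cut at about 48% in these data, passing the limit was not always enough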;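 also: 100% = mean luminescence of untreated wells and 0% = no signal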). Conditions: H69AR lung tumor cells viability, ATP luminescence, 72 h; at 10 µM; stronger effect = lower value.
Assay [4] can be described thus: MRP1 drug-resistance reversers in H69AR cells – cell-based, doxorubicin co-treatment, pilot screen (AID 601;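 active = viability loss from added drug above about 55%, and viability with drug at most 40%, in both replicates, limit read from the data, passing the limit was not always enough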). The conditions noted are these: CellTiter-Glo, 72 h, at 10 µM; for differential viability (reversal): stronger effect = higher value.
Assay [5] can be described thus: yeast transport mutant growth inhibition pilot in 384-well plates, post-Golgi transport modulator project (AID 636; in the data active = inhibition above about 31%). The conditions noted are these: absorbance 615 nm, about 18 h, stronger effect = higher value.
A short description of assay [6]: growth suppression of yeast trafficking mutant, preliminary HTS, modulators of trafficking downstream of Golgi apparatus project, 1536-format plate, OD 615 nm (AID 637; in the data active = inhibition above about 30%). Conditions: yeast transport mutant growth, absorbance 615 nm, 18 h; stronger effect = higher value.
Where [7] appears, read: H69AR cells + 2 uM doxorubicin, measured here: viability with 2 uM doxorubicin, stronger effect = lower value.
The mark [8] stands for this setting: H69AR cells, compound alone cytotoxicity.

Calls of active or inactive are those of the source.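 The calls were made as follows, unless noted: active = viability at or below 30% in both replicate assays; inconclusive = viability at or below 30% in just one of the two assays; inactive = the rest.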

Turning to `CC(=O)Nc1nnc(S(N)(=O)=O)s1`, the viability (usually a read-out of living cells in per cent, often relative to untreated cells) in assay [1] is 95% (inactive); in assay [2], 88.7% (inactive); in assay [3], 109% (inactive); in assay [4] (setting [7]), 84.6%; in assay [4] (setting [8]) it was 109%. Moreover, in assay [4] (H69AR cells + 2 uM doxorubicin), the differential viability (reversal) was 24.6% (inactive). Further, the inhibition – broadly, the relative decrease from the control value, in per cent – in assay [5] was -1.82% (inactive); in assay [6], 3.33% (inactive).

Consider `Cc1ccc(CC2SC(=O)NC2=O)cc1Cl` (stereo unspecified), for which the viability in assay [1] is 107% (inactive); in assay [2], 75.8% (inactive); in assay [3], 92.7% (inactive); in assay [4] (setting [7]) it was 88.4%; in assay [4] (setting [8]), 92.7%. In addition, in assay [4] (H69AR cells + 2 uM doxorubicin), the differential viability (reversal) is 4.26% (inactive). In addition, the inhibition in assay [5] was 3.42% (inactive); in assay [6], -2.26% (inactive).

As to `COCCCNC(=O)C1CCN(C(=O)Nc2ccc(Cl)cc2)CC1`, the viability in assay [1] is 131% (inactive); in assay [2] it was 92.2% (inactive); in assay [3] it was 99% (inactive); in assay [4] (setting [7]), 87.4%; in assay [4] (setting [8]), 99%. Also, the differential viability (reversal) in assay [4] (H69AR cells + 2 uM doxorubicin) is 11.6% (inactive). Further, the inhibition is -1.04% (inactive) in assay [5] and 1.15% (inactive) in assay [6].

Take `COc1ccc(CCN2C(=O)CC(N3CCN(S(=O)(=O)c4ccccc4)CC3)C2=O)cc1` (stereo unspecified): the viability is 103% (inactive) in assay [1]; 107% (inactive) in assay [2]; 96.7% (inactive) in assay [3]; 106% in assay [4] (setting [7]); 96.7% in assay [4] (setting [8]). In assay [4] (H69AR cells + 2 uM doxorubicin), the differential viability (reversal) was -9.06% (inactive). For the same molecule, the results for the inhibition in assay [5] and in assay [6] were 2.05% (inactive) and -0.36% (inactive), respectively.

As to `CCCn1nnc(NCc2ccc(OCc3cccs3)c(OC)c2)n1`, the viability in assay [1] is 88% (inactive); in assay [2] it was 106% (inactive); in assay [3] it was 96.5% (inactive); in assay [4] (setting [7]), 95.5%; in assay [4] (setting [8]), 96.5%. In addition, in assay [4] (H69AR cells + 2 uM doxorubicin), the differential viability (reversal) was 1.02% (inactive). Further, the inhibition in assay [5] is -6.44% (inactive); in assay [6], 2.36% (inactive).

Turning to `Cc1ccc(-c2nnc3c4ccccc4c(C)nn23)cc1NC(=O)c1ccco1`, the viability in assay [1] is 81.5% (inactive); in assay [2], 98.2% (inactive); in assay [3], 91.8% (inactive); in assay [4] (setting [7]), 95.7%; in assay [4] (setting [8]) it was 91.8%. Also, in assay [4] (H69AR cells + 2 uM doxorubicin), the differential viability (reversal) is -3.85% (inactive). The results for the inhibition in assay [5] and in assay [6] were -5.27% (inactive) and 6.51% (inactive), respectively.

With `CCN(CC)C(=O)CSC1=C(C#N)C(c2ccco2)C(C(=O)OCCOC)=C(C)N1` (stereo unspecified), the viability is 116% (inactive) in assay [1]; 101% (inactive) in assay [2]; 78% (inactive) in assay [3]; 71.6% in assay [4] (setting [7]); 78% in assay [4] (setting [8]). The differential viability (reversal) in assay [4] (H69AR cells + 2 uM doxorubicin) is 6.37% (inactive). The inhibition in assay [5] was -6.16% (inactive); in assay [6], 2.58% (inactive).

`O=C(CCCCn1c(=O)c2ccccc2n(Cc2ccc(Cl)cc2)c1=O)NCc1ccco1`: the viability in assay [1] was 100% (inactive); in assay [2], 38.6% (inactive); in assay [3], 29.6% (active); in assay [4] (setting [7]), 43%; in assay [4] (setting [8]), 29.6%. Also, the differential viability (reversal) in assay [4] (H69AR cells + 2 uM doxorubicin) was -13.4% (inactive). Further, the inhibition in assay [5] was -1.17% (inactive); in assay [6], -2.95% (inactive).

Turning to `Cc1ccccc1-n1nc(C)c2cc(C(=O)NCc3cccnc3)sc21`, the viability in assay [1] was 126% (inactive); in assay [2], 74.1% (inactive); in assay [3], 70.3% (inactive); in assay [4] (setting [7]), 59.4%; in assay [4] (setting [8]) it was 70.3%. In assay [4] (H69AR cells + 2 uM doxorubicin), the differential viability (reversal) is 10.8% (inactive). Also, the inhibition is -1.95% (inactive) in assay [5] and 9.51% (inactive) in assay [6].

Consider `CC1=C(/C=C/C(C)=C/C=C/C(C)=C/C(=O)O)C(C)(C)CCC1`, for which the viability was 84% (inactive) in assay [1]; 83.7% (inactive) in assay [2]; 104% (inactive) in assay [3]; 102% in assay [4] (setting [7]); 104% in assay [4] (setting [8]). In addition, in assay [4] (H69AR cells + 2 uM doxorubicin), the differential viability (reversal) was 2% (inactive). Moreover, the figures for the inhibition in assay [5] and in assay [6] were 0.91% (inactive) and 8.67% (inactive), respectively.

For the molecule `CC(C)(C)c1nnc(NC(=O)C2CCN(c3ncccn3)CC2)s1`, the viability is 105% (inactive) in assay [1]; 115% (inactive) in assay [2]; 101% (inactive) in assay [3]; 86.6% in assay [4] (setting [7]); 101% in assay [4] (setting [8]). Also, the differential viability (reversal) in assay [4] (H69AR cells + 2 uM doxorubicin) was 14.3% (inactive). Further, the figures for the inhibition in assay [5] and in assay [6] were -4.03% (inactive) and -0.82% (inactive), respectively.

For `Cn1c(-c2ccc(F)cc2)cnc1SCC(=O)Nc1ccccc1N1CCOCC1`, the viability in assay [1] is 94% (inactive); in assay [2] it was 103% (inactive); in assay [3], 102% (inactive); in assay [4] (setting [7]), 88.8%; in assay [4] (setting [8]) it was 102%. For the same molecule, in assay [4] (H69AR cells + 2 uM doxorubicin), the differential viability (reversal) is 12.9% (inactive). Also, the inhibition is -7.57% (inactive) in assay [5] and -4.55% (inactive) in assay [6].
